# From PubChem
# The list is not random: actives were taken first. Their share in the collection is about 1.8%.
# Mot1-301 SUMO – yeast Mot1-301 growth rescue at high temperature, primary screen, SUMOylation pathway inhibitor project, S. cerevisiae, ATP luminescence, 38.5C | S. cerevisiae Mot1-301 growth rescue; percent above DMSO median, 100 means doubled | growth rescue, % at 18.8 µM | actives 1% (n = 320,000) | AID 2716, 2010;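 active means every valid replicate shows activation above 250% relative to neutral control wells; inactive means the rest, any valid replicate at or below 250%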;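 further: OY570 slx delta 5 strain wells were the positive control but not used for scaling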
# Efflux pump inh – inhibitors of Candida efflux pumps in yeast, primary screen, S. cerevisiae, Nile Red, multiplex. inhibition, % at 10 µM. S. cerevisiae Candida pump triplex. actives 0.44% (n = 330,000);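 active means plate passing quality check with inhibition over a set limit, or well fluorescence over plate mean plus 4 SD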;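 further: Nile Red retained in pooled yeast measured as flow cytometry median fluorescence; 0% = buffer negative control and 100% = Enniatin B positive control; higher means more Nile Red kept so more efflux inhibition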
# C2C12 statin – suppressors of statin myotoxicity in C2C12 myotubes, primary screen, cell-based, single point, plate reader. C2C12 myotubes + simvastatin, ATP luminescence, 48 h; scaled: DMSO 0, geranylgeraniol control 100. rescue of ATP level, % at 7.49 µM. actives 0.78% (n = 330,000);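 active means mean ATP rescue above about 67%, or every replicate alone reaching that limit, limit read from the data, passing the limit was not always enough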;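 further: myotubes were challenged with 10 µM simvastatin during compound exposure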
# Cneo AK release – Cryptococcus neoformans cell lysis inducers, primary screen, AK release luminescence, single concentration. actives 0.2% (n = 360,000). AID 651654, 2012. lysis activity, % at 15 µM. C. neoformans lysis, adenylate kinase release luminescence, 4 h; normalised: neutral wells 0, clomiphene wells 100;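 active means mean lysis activity across replicates of at least 80%, whatever share of replicates individually reach that level; inactive means mean lysis activity below 80%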
#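 Signal: Adenylate kinase release luminescence | Assay system: Log-phase Cryptococcus neoformans yeast cells | Input: Cells at 5 × 10^6 per mL | Buffer or medium: Fresh YPD growth medium | Compound: Single dose | Schedule: Static 4 h at 37 °C with compound, 1 h detection | Controls: Clomiphene | Read-out: Luminescence rise reflecting yeast cell lysis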
# Yeast Mot1 SUMO – growth restoration of Mot1-301 yeast on galactose, dose response, SUMO pathway inhibitor project, whole organism, S. cerevisiae, ATP luminescence, cherry-picked samples. AID 493004, 2010. growth activity, percent, % at 42 µM. 2,300 tested, under 10 active. S. cerevisiae Mot1-301 galactose growth, 24 h; -100 = growth of slx-deleted rescue strain. shares compounds with Mot1-301 SUMO;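 active means Signal drops as the depositor expects, and the fitted half-maximal dose is no more than ten times the top valid tested dose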;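 further: more negative values mean stronger growth rescue toward the control strain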
# Numbers without * were called inactive; . = not tested or not shown; + = active, no number.
SMILES,Mot1-301 SUMO,Efflux pump inh,C2C12 statin,Cneo AK release,others
COC(=O)[C@H]1C[C@@H]1[C@H](NP(=O)(c1ccccc1)c1ccccc1)c1ccccc1,11,0,111*,0,
Cc1[nH]c2ccccc2c1C(=O)C(=O)N1CCC2(CC1)OCCO2,-15,0,.,.,
OC1(c2ccc(F)cc2)CC2CCC(C1)N2Cc1nnnn1C1CCCCC1 (configuration not stated),674*,0,-1,.,Yeast Mot1 SUMO=1
C/C(=N\N1CCCCCC1)c1c(O)n(-c2ccccc2)c(=O)[nH]c1=O,-13,0,.,.,
C=CCn1c(O)c(C(C)=NCCCO)c(=O)[nH]c1=O,132,0,108*,2,
COC(=O)C1=C(c2ccc(-c3ccccc3)c(F)c2)C[C@@H]2CC[C@H]1N2C(=O)NCc1ccco1,3,1,1,0,
CN(C)C(=O)CSc1nnc([C@@H](N)Cc2ccccc2)o1,149,0,5,-1,
CCC1C(c2ccccc2)NC(c2ccccc2)CC1(O)c1ccc(F)cc1 (configuration not stated),683*,0,0,-6,Yeast Mot1 SUMO=0
OC[C@H]1[C@H]2c3ccccc3NC[C@H]2N1Cc1cccnc1,.,.,6,-2,
Cc1cccc(C2=NCC(=O)N(CC(=O)NCc3ccco3)c3sc4c(c32)CCCC4)c1,132,0,12,2,
CCOc1ccc(C(C)=O)cc1Cc1c(O)[nH]c(=S)[nH]c1=O,225,0,5,0,
O=C(C[N+]12CCC(CC1)C(CO)C2)c1ccc([N+](=O)[O-])cc1 (configuration not stated),-6,0,.,.,
CCCC(=O)c1c(O)[nH]c(=O)[nH]c1=O,11,0,97*,-2,
Cc1cccc(CNCCc2c[nH]c3ccccc23)c1,286*,0,7,0,
C=C1C(O)[C@@H]2O[C@]3(CC[C@H](/C=C/C(C)[C@@H]4CC(C)=CC5(O[C@H](C[C@@](C)(O)C(=O)O)CCC5O)O4)O3)CC[C@H]2O[C@@H]1C(O)CC(C)[C@H]1OC2(CCCCO2)CCC1C (some centres not stated),888*,0,.,.,Yeast Mot1 SUMO=-2
CCOCC(=O)NC1CCSC1=O (configuration not stated),-6,0,6,0,
CN(C)C1(c2nnnn2-c2ccc(Cl)cc2)CCCCC1,737*,0,.,-2,Yeast Mot1 SUMO=0
CCc1ccc(-n2c(O)c(C(C)=O)c(=O)[nH]c2=O)cc1 (tested in a mixture with another compound),-16,0,-2,.,
C=CC12CN(C)C3C4COC(CC41)C1(C(=O)Nc4ccccc41)C32 (configuration not stated),.,.,-5,1,
COC(=O)C[C@]1(C(=O)OC)CN(C#N)N(c2ccc(Cl)cc2)C12c1ccccc1-c1ccccc12,412*,0,.,5,
CCOP(=O)(OCC)c1cc(CC)ccc1O,+,0,.,.,Yeast Mot1 SUMO=0
COc1ccc(C(=O)OC2C[C@H]3CC[C@H](C2)N3C)cc1OC (some centres not stated),327*,0,4,1,
O=C1N(c2ccc(Cl)cc2)C(c2cccnc2)N2CCCN12 (configuration not stated),.,0,.,.,
CCN(CC)CCCOC(=O)C(OC(C)C)(c1ccccc1)c1ccccc1,19,1,.,.,
O=C(c1cccn2c(=O)c3cc(Cl)ccc3nc12)N1CCC2(CC1)OCCO2,-6,0,3,1,
SMILES,Mot1-301 SUMO,Efflux pump inh,C2C12 statin,Cneo AK release,others
CN(C)P(=NC(=S)c1cccn1C)(N(C)C)N(C)C,89,0,-5,1,
CCC12CN3CC(CC)(CN(C1)C3c1cccnc1)C2=O (configuration not stated),-31,0,137*,0,
C=CCOC(=O)C1=C(C)OC(N)=C(C(=O)OCC)C12C(=O)N(CC(N)=O)c1ccccc12 (configuration not stated),-1,0,3,1,
COc1ccc(-c2ccc3n2Cc2cnnn2-c2ccccc2-3)cc1,.,.,8,1,
COc1ccc(C[C@H]2NC[C@H](O)[C@H]2OC(C)=O)cc1,71,0,79*,-6,
CCC(CO)Nc1ccc([N+](=O)[O-])c2cccnc12 (configuration not stated),-1,0,10,2,
CCC(=O)N1CC(=O)Nc2ccc(F)cc2C1c1ccccc1 (configuration not stated),122,0,5,-1,
C[N+](C)(C)CC(=O)Nc1ccc(Cl)cc1C(=O)c1ccccc1,415*,0,0,-3,Yeast Mot1 SUMO=0
CC#CP(=O)(OC)C(O)(CF)c1ccccc1 (configuration not stated),-11,0,105*,-2,
CC(C)C/C(=N/O)c1c[nH]c2ccccc12,572*,0,19,2,Yeast Mot1 SUMO=1
CN(C)CCCNCC(=O)Nc1ccc(Cl)cc1C(=O)c1ccccc1,5,0,.,.,
CC1(C)CN2C(c3ccc(Cl)cc3)N2C1 (configuration not stated),-13,0,-14,7,
CC/C(=N\NC(N)=O)c1c(O)[nH]c(=O)[nH]c1=O,-9,0,.,.,
COc1ccc(Oc2c(C)oc3cc(OC(=O)N(C)C)ccc3c2=O)cc1,524*,0,8,0,Yeast Mot1 SUMO=-1
NCC1(c2ccc3c(c2)OCCO3)CCCC1,129,0,.,1,
O=c1[nH]c(=S)n(-c2ccccc2F)c(O)c1C=Nc1ccc(N2CCOCC2)cc1,+,0,.,.,
C=CCn1c(C)c(C=C2C(=O)NC(=O)NC2=O)c2ccccc21,-12,0,6,-2,
C[n+]1c(-c2ccccc2)c2cc(N)ccc2c2ccc(N)cc21,116,8.5*,16,-3,
COC(=O)[C@@H]1[C@@H](C(=O)OC)C2(c3ccccc3-c3ccccc32)N(c2ccc(Cl)cc2)N1C#N,427*,0,.,6,Yeast Mot1 SUMO=-1
O=C1NC(=O)C(=C/C=C/c2coc3ccc(Br)cc3c2=O)C(=O)N1,3,3.5*,.,.,
COC(=O)C1=C(c2ccc(-c3ccccc3)c(F)c2)C[C@@H]2CC[C@H]1N2C(=O)NC(C)C,-25,1,-6,-1,
CN1CCN(c2cc(N3CCCC3)c([N+](=O)[O-])cc2F)CC1,332*,0,-6,2,
CCCCn1c(O)c(C(C)=NCCN2CCOCC2)c(=O)[nH]c1=O,.,0,-8,0,
Cc1cc(C)c(NC2=NCCCS2)c(C)c1,-12,0,82*,4,
CCOC(=O)C1=C(C)OC(N)=C(C(=O)OCC)[C@@]12C(=O)N(CC(N)=O)c1ccccc12,-23,0,98*,8,
CC12CN3CC(C)(CN(C1)C3c1cccnc1)C2=O (configuration not stated),89,0,123*,-3,
